Our source for the ED50, Activity and Ki values is ChEMBL document CHEMBL4808213, “2-(Halogenated Phenyl) acetamides and propanamides as potent TRPV1 antagonists” (Bioorg Med Chem Lett, 2021).

Active and inactive are the calls of the source. No cut-off for these calls is given here.

T1 sequence (Q8NER1 whole entry): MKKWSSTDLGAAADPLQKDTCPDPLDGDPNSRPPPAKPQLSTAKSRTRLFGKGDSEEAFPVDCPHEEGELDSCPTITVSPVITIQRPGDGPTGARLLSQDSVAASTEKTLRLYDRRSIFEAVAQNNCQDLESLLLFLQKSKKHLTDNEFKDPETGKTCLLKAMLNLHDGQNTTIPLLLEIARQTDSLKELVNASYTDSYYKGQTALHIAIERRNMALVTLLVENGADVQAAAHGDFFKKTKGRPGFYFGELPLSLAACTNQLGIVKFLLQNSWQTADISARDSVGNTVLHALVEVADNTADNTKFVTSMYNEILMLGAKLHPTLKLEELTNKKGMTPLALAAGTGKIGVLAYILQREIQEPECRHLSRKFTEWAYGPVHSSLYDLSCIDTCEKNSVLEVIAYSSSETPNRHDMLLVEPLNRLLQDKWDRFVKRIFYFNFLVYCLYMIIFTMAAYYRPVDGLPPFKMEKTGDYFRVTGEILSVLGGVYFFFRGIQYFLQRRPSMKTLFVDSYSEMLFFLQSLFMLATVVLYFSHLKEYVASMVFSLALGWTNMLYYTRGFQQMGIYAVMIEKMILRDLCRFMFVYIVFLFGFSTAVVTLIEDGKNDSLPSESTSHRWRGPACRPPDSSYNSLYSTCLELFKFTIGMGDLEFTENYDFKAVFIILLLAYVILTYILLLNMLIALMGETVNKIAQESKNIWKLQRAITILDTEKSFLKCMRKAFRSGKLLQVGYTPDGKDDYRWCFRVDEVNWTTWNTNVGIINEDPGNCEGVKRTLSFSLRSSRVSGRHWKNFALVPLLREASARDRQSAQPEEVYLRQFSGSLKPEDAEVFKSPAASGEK

The first experiment concerns Mus musculus. The experiment can be described thus: Analgesic activity in ip dosed mouse model of formalin-induced paw edema assessed as reduction in pain behaviour by measuring effective dose in 1st phase. Format: functional.
Conditions: not given
The essentials:
(§1)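 Formalin test in mice, with antagonist given by intraperitoneal injection before testing. Nociceptive behaviour was scored separately in the 1st and 2nd phases. Several doses were tested, and ED50 for each phase was derived from the dose-response.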
One may read the ED50 as the dose at which the effect has come halfway, by size or by number of responders. For the molecule `CC(C)(C)c1cc(CNC(=O)Cc2cccc(F)c2F)n(-c2cccc(Cl)c2)n1`, the ED50 is 50.5 mg/kg.

A further experiment concerns Mus musculus. Nature of the experiment: Analgesic activity in ip dosed mouse model of formalin-induced paw edema. Format: functional, organism-based.
Conditions: not given
The method, boiled down: as §1
Take `CC1CCN(c2nc(C(F)(F)F)ccc2CNC(=O)Cc2c(F)cccc2Cl)CC1`: the outcome was inactive.

The next experiment has as its target T1, Transient receptor potential cation channel subfamily V member 1 (Homo sapiens, UniProt Q8NER1). The experiment can be described thus: Agonist activity at human TRPV1 expressed in CHO cells. The class given is cell-based. Conditions: filed as agonist.
`CC(C)(C)c1cc(CNC(=O)Cc2cccc(Cl)c2)n(-c2cccc(Cl)c2)n1`: the outcome was Active. As for `CC(C(=O)NCc1cc(C(C)(C)C)nn1-c1cccc(Cl)c1)c1ccccc1F` (configuration not stated), the result was Active. `CC(C)(C)c1cc(CNC(=O)Cc2ccc(F)c(Cl)c2)n(-c2cccc(Cl)c2)n1`: the result was Active. As to `CC1CCN(c2nc(C(F)(F)F)ccc2CNC(=O)Cc2ccc(F)cc2F)CC1`, the result was Active. Still for that read-out and setting: next, `CC(C(=O)NCc1cc(C(C)(C)C)nn1-c1cccc(Cl)c1)c1cccc(Cl)c1` (configuration not stated): “Active”. For the molecule `CC(C(=O)NCc1cc(C(C)(C)C)nn1-c1cccc(Cl)c1)c1ccc(Cl)c(Cl)c1` (configuration not stated), the result was Active. As for `CC1CCN(c2nc(C(F)(F)F)ccc2CNC(=O)Cc2ccc(F)cc2)CC1`, the result was Active. `CC(C(=O)NCc1cc(C(C)(C)C)nn1-c1cccc(Cl)c1)c1ccc(F)cc1` (configuration not stated): the outcome was Active. Regarding `CC1CCN(c2nc(C(F)(F)F)ccc2CNC(=O)C(C)c2ccc(F)cc2)CC1` (configuration not stated), the result was Active. As to `CC(C)(C)c1cc(CNC(=O)Cc2ccc(Cl)cc2)n(-c2cccc(Cl)c2)n1`, the outcome was Active. The same measure, in the same setting: next, `CC(C)(C)c1cc(CNC(=O)Cc2ccc(F)c(F)c2)n(-c2cccc(Cl)c2)n1`: “Active”. Consider `CC(C(=O)NCc1cc(C(C)(C)C)nn1-c1cccc(Cl)c1)c1ccc(F)c(F)c1` (configuration not stated), for which the result was Active.

On to `CC(C)(C)c1cc(CNC(=O)Cc2ccc(F)cc2)n(-c2cccc(Cl)c2)n1`, for which the outcome was Active. Regarding `CC(C(=O)NCc1cc(C(C)(C)C)nn1-c1cccc(Cl)c1)c1ccc(F)c(Cl)c1` (configuration not stated), the result was Active. On the same count and under the same terms, then `CC(C(=O)NCc1cc(C(C)(C)C)nn1-c1cccc(Cl)c1)c1ccc(Cl)c(F)c1` (configuration not stated), with “Active”. The same measure, in the same setting: then `CC(C)(C)c1cc(CNC(=O)Cc2cccc(F)c2)n(-c2cccc(Cl)c2)n1`, with “Active”. Regarding `CC(C(=O)NCc1cc(C(C)(C)C)nn1-c1cccc(Cl)c1)c1ccc(Cl)cc1Cl` (configuration not stated), the outcome was Active.

With `CC1CCN(c2nc(C(F)(F)F)ccc2CNC(=O)C(C)c2cccc(F)c2)CC1` (configuration not stated), the outcome was Active. As for `CC(C(=O)NCc1cc(C(C)(C)C)nn1-c1cccc(Cl)c1)c1cc(F)cc(F)c1` (configuration not stated), the result was Active.

In the case of `CC1CCN(c2nc(C(F)(F)F)ccc2CNC(=O)C(C)c2ccc(F)c(F)c2)CC1` (configuration not stated), the outcome was Active. Same read-out and setting: then `CC1CCN(c2nc(C(F)(F)F)ccc2CNC(=O)C(C)c2ccc(F)cc2Cl)CC1` (configuration not stated), with “Active”; and `CC(C(=O)NCc1cc(C(C)(C)C)nn1-c1cccc(Cl)c1)c1cccc(F)c1` (configuration not stated), with “Active”; and `CC(C(=O)NCc1cc(C(C)(C)C)nn1-c1cccc(Cl)c1)c1ccc(F)cc1F` (configuration not stated), with “Active”.

With `CC(C(=O)NCc1cc(C(C)(C)C)nn1-c1cccc(Cl)c1)c1ccc(Cl)cc1` (configuration not stated), the result was Active.

`CC1CCN(c2nc(C(F)(F)F)ccc2CNC(=O)Cc2ccc(Cl)cc2)CC1`: the result was Active.

The next experiment concerns the target T1, Transient receptor potential cation channel subfamily V member 1. The experiment can be described thus: Antagonist activity at human TRPV1 expressed in CHO cells assessed as inhibition of capsaicin-induced TRPV1 activation by FLIPR method. Format: cell-based.
Conditions: not given
By Ki is commonly meant a measure of affinity in units of concentration, obtained from inhibition or displacement. As to `CC(C)(C)c1cc(CNC(=O)Cc2ccc(Cl)cc2Cl)n(-c2cccc(Cl)c2)n1`, the Ki is 16.7 nM. Take `O=C(Cc1cccc(Cl)c1Cl)NCc1cc(C(F)(F)F)nn1-c1cccc(Cl)c1`: the Ki worked out at 22.6 nM.

On to `CC1CCN(c2nc(C(F)(F)F)ccc2CNC(=O)Cc2ccc(F)c(C(F)(F)F)c2)CC1`, for which the Ki came to 9.8 nM. Turning to `CC1CCN(c2nc(C(F)(F)F)ccc2CNC(=O)Cc2ccc(Cl)cc2Cl)CC1`, the Ki was found to be 46 nM. Turning to `CC1CCN(c2nc(C(F)(F)F)ccc2CNC(=O)Cc2cccc(Cl)c2Cl)CC1`, the Ki stood at 4.9 nM. Turning to `CC1CCN(c2nc(C(F)(F)F)ccc2CNC(=O)[C@@H](C)c2ccc(NS(C)(=O)=O)c(F)c2)CC1` (racemic), the Ki is 0.3 nM.

As to `CC(C)(C)c1cc(CNC(=O)Cc2ccc(F)cc2Cl)n(-c2cccc(Cl)c2)n1`, the inhibition constant (Ki) came out at 19.9 nM. As for `C[C@H](C(=O)NCc1cc(C(C)(C)C)nn1-c1cccc(Cl)c1)c1ccc(NS(C)(=O)=O)c(F)c1`, the Ki was determined as 0.3 nM. As for `O=C(Cc1ccc(Cl)c(F)c1)NCc1cc(C(F)(F)F)nn1-c1cccc(Cl)c1`, the Ki came to 20.9 nM. As to `O=C(Cc1cccc(F)c1F)NCc1cc(C(F)(F)F)nn1-c1cccc(Cl)c1`, the Ki worked out at 11.5 nM.

`CC1CCN(c2nc(C(F)(F)F)ccc2CNC(=O)Cc2ccc(F)cc2Cl)CC1`: the Ki turned out to be 14.2 nM. `O=C(Cc1cc(F)ccc1F)NCc1cc(C(F)(F)F)nn1-c1cccc(Cl)c1`: the Ki amounted to 58.9 nM. On the same count and under the same terms, next, `O=C(Cc1cc(F)cc(F)c1)NCc1cc(C(F)(F)F)nn1-c1cccc(Cl)c1`: 13.7 nM. Still for that read-out and setting: next, `O=C(Cc1ccc(F)cc1F)NCc1cc(C(F)(F)F)nn1-c1cccc(Cl)c1`: 43.3 nM.

Consider `CC(C)(C)c1cc(CNC(=O)Cc2c(F)cccc2Cl)n(-c2cccc(Cl)c2)n1`, for which the inhibition constant Ki came to 19 nM.

As for `O=C(Cc1ccc(Cl)cc1)NCc1cc(C(F)(F)F)nn1-c1cccc(Cl)c1`, the Ki was 6.3 nM. As for `O=C(Cc1ccc(F)cc1Cl)NCc1cc(C(F)(F)F)nn1-c1cccc(Cl)c1`, the Ki amounted to 38.8 nM. Regarding `CC(C)(C)c1cc(CNC(=O)Cc2cccc(F)c2F)n(-c2cccc(Cl)c2)n1`, the Ki worked out at 6.9 nM. The same measure, in the same setting: then `O=C(Cc1ccc(Cl)c(Cl)c1)NCc1cc(C(F)(F)F)nn1-c1cccc(Cl)c1`, with 3.8 nM. On the same count and under the same terms, then `CC1CCN(c2nc(C(F)(F)F)ccc2CNC(=O)Cc2c(Cl)cccc2Cl)CC1`, with 39.7 nM. As for `CC1CCN(c2nc(C(F)(F)F)ccc2CNC(=O)Cc2cccc(Cl)c2)CC1`, the Ki was found to be 6.1 nM.

On to `CC1CCN(c2nc(C(F)(F)F)ccc2CNC(=O)Cc2c(F)cccc2Cl)CC1`, for which the Ki is 2.6 nM.

In a further experiment the test system is Mus musculus. The experiment can be described thus: Analgesic activity in mouse model of formalin-induced paw edema assessed as induction of hyperthermia at 10 mg/kg, ip.
Conditions: not given
The class given is functional, organism-based. The method, boiled down:
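Mice received 10 mg/kg intraperitoneally, and body temperature was then measured to check for hyperthermia.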
For `CC(C)(C)c1cc(CNC(=O)Cc2cccc(F)c2F)n(-c2cccc(Cl)c2)n1`, the result was inactive.

A further experiment deals with Mus musculus. The experiment can be described thus: Analgesic activity in ip dosed mouse model of formalin-induced paw edema assessed as reduction in pain behaviour by measuring effective dose in 2nd phase. The class given is functional.
Conditions: not given
The method, boiled down:
as §1
`CC(C)(C)c1cc(CNC(=O)Cc2cccc(F)c2F)n(-c2cccc(Cl)c2)n1`: the 50% effective dose (ED50) was found to be 29.5 mg/kg.

In a further experiment the target is T1, Transient receptor potential cation channel subfamily V member 1. Nature of the experiment: Partial agonist activity at human TRPV1 expressed in CHO cells. The class given is cell-based. Conditions: filed as partial agonist.
As for `CC(C(=O)NCc1cc(C(C)(C)C)nn1-c1cccc(Cl)c1)c1cc(F)ccc1F` (configuration not stated), the outcome was Active. The same measure, in the same setting: next, `CC(C(=O)NCc1cc(C(C)(C)C)nn1-c1cccc(Cl)c1)c1cccc(Cl)c1Cl` (configuration not stated): “Active”; `O=C(Cc1ccc(F)c(F)c1)NCc1cc(C(F)(F)F)nn1-c1cccc(Cl)c1`: “Active”. `CC1CCN(c2nc(C(F)(F)F)ccc2CNC(=O)Cc2ccc(Cl)c(F)c2)CC1`: the outcome was Active. On the same count and under the same terms, next, `CC1CCN(c2nc(C(F)(F)F)ccc2CNC(=O)C(C)c2ccc(Cl)cc2)CC1` (configuration not stated): “Active”; `CC(C(=O)NCc1cc(C(C)(C)C)nn1-c1cccc(Cl)c1)c1ccccc1Cl` (configuration not stated): “Active”; `CC(C(=O)NCc1cc(C(F)(F)F)nn1-c1cccc(Cl)c1)c1cc(F)cc(F)c1` (configuration not stated): “Active”. As for `CC(C(=O)NCc1cc(C(F)(F)F)nn1-c1cccc(Cl)c1)c1ccc(F)cc1` (configuration not stated), the result was Active. Regarding `CC(C(=O)NCc1cc(C(F)(F)F)nn1-c1cccc(Cl)c1)c1ccc(Cl)cc1` (configuration not stated), the outcome was Active.

`CC1CCN(c2nc(C(F)(F)F)ccc2CNC(=O)Cc2ccc(F)c(F)c2)CC1`: the result was Active. Consider `CC(C(=O)NCc1cc(C(C)(C)C)nn1-c1cccc(Cl)c1)c1c(F)cccc1F` (configuration not stated), for which the outcome was Active. On to `CC1CCN(c2nc(C(F)(F)F)ccc2CNC(=O)C(C)c2ccc(F)cc2F)CC1` (configuration not stated), for which the result was Active. Turning to `CC(C)(C)c1cc(CNC(=O)Cc2ccc(Cl)c(F)c2)n(-c2cccc(Cl)c2)n1`, the result was Active.

`CC(C)(C)c1cc(CNC(=O)Cc2cc(F)cc(F)c2)n(-c2cccc(Cl)c2)n1`: the result was Active.

For the molecule `CC1CCN(c2nc(C(F)(F)F)ccc2CNC(=O)C(C)c2ccc(Cl)c(F)c2)CC1` (configuration not stated), the outcome was Active.

`CC(C(=O)NCc1cc(C(F)(F)F)nn1-c1cccc(Cl)c1)c1ccc(F)cc1F` (configuration not stated): the outcome was Active.

With `CC(C(=O)NCc1cc(C(F)(F)F)nn1-c1cccc(Cl)c1)c1ccc(F)c(F)c1` (configuration not stated), the outcome was Active.

With `CC(C)(C)c1cc(CNC(=O)Cc2ccc(F)cc2F)n(-c2cccc(Cl)c2)n1`, the result was Active. As for `CC(C)(C)c1cc(CNC(=O)Cc2ccc(Cl)c(Cl)c2)n(-c2cccc(Cl)c2)n1`, the result was Active. Consider `CC1CCN(c2nc(C(F)(F)F)ccc2CNC(=O)C(C)c2ccc(Cl)c(Cl)c2)CC1` (configuration not stated), for which the result was Active.

For `CC(C(=O)NCc1cc(C(F)(F)F)nn1-c1cccc(Cl)c1)c1cccc(Cl)c1` (configuration not stated), the result was Active. Take `O=C(Cc1ccc(F)cc1)NCc1cc(C(F)(F)F)nn1-c1cccc(Cl)c1`: the result was Active. On the same count and under the same terms, then `CC(C)(C)c1cc(CNC(=O)Cc2cc(F)ccc2F)n(-c2cccc(Cl)c2)n1`, with “Active”; and `CC(C(=O)NCc1cc(C(C)(C)C)nn1-c1cccc(Cl)c1)c1cccc(F)c1F` (configuration not stated), with “Active”.

As for `CC(C(=O)NCc1cc(C(F)(F)F)nn1-c1cccc(Cl)c1)c1cccc(F)c1` (configuration not stated), the outcome was Active.

On to `CC(C)(C)c1cc(CNC(=O)Cc2ccccc2F)n(-c2cccc(Cl)c2)n1`, for which the outcome was Active.
